# Legend:
# [1] = Inhibition of Trypanosoma brucei LeuRS preincubated for 20 mins prior to reaction initiation by aminoacylation assay
# Outline: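 Enzyme, compound, tRNA and 0.003 mCi/mL [¹⁴C]-leucine were incubated 20 min at 37 °C, then 4 mM ATP was added to start the reaction. Precipitated [¹⁴C]-Leu-tRNA^Leu on dried filter paper was measured by scintillation counting.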
# [2] = Inhibition of Staphylococcus aureus LeuRS
# [3] = Inhibition of human LeuRS
# [4] = Inhibition of Escherichia coli LeuRS
Structure (SMILES),IC50 [1],also measured
COc1ccc(C(=O)C2=C(O)C(=O)N(CCc3c[nH]c4ccccc34)C2c2ccc(C(C)C)cc2)cc1 (stereo unspecified),90.5 µM,–
COc1ccc(C(=O)C2=C(O)C(=O)N(CCc3c[nH]c4ccccc34)C2c2cccc(F)c2)cc1 (stereo unspecified),170 µM,–
COc1ccc(C(=O)C2=C(O)C(=O)N(CCc3c[nH]c4ccccc34)C2c2ccccc2F)cc1 (stereo unspecified),269 µM,–
COc1ccc(C(=O)C2=C(O)C(=O)N(CCc3c[nH]c4ccccc34)C2c2ccc(F)cc2)cc1 (stereo unspecified),64.7 µM,–
COc1ccc(C(=O)C2=C(O)C(=O)N(CCc3c[nH]c4ccccc34)C2c2ccccc2Cl)cc1 (stereo unspecified),125 µM,–
COc1ccc(C(=O)C2=C(O)C(=O)N(CCc3c[nH]c4ccccc34)C2c2ccc(Cl)cc2)cc1 (stereo unspecified),86.9 µM,–
COc1ccc(C(=O)C2=C(O)C(=O)N(CCc3c[nH]c4ccccc34)C2c2ccccc2)cc1 (stereo unspecified),260 µM,–
COc1ccc(C(=O)C2=C(O)C(=O)N(CCc3c[nH]c4ccccc34)C2c2ccc(C)cc2)cc1 (stereo unspecified),117 µM,–
CCc1ccc(C2C(C(=O)c3ccc(OC)cc3)=C(O)C(=O)N2CCc2c[nH]c3ccccc23)cc1 (stereo unspecified),71.4 µM,–
COc1ccc(C(=O)C2=C(O)C(=O)N(CCc3c[nH]c4ccccc34)C2c2ccc(OC)cc2)cc1 (stereo unspecified),334 µM,–
COc1ccc(C(=O)C2=C(O)C(=O)N(CCc3c[nH]c4ccccc34)C2c2ccccc2OC)cc1 (stereo unspecified),190 µM,–
COc1ccccc1C1C(C(=O)c2ccc(Cl)cc2)=C(O)C(=O)N1CCc1c[nH]c2ccccc12 (stereo unspecified),107 µM,–
O=C(C1=C(O)C(=O)N(CCc2c[nH]c3ccccc23)C1c1cccc(O)c1)c1ccc(Cl)cc1 (stereo unspecified),588 µM,–
O=C(C1=C(O)C(=O)N(CCc2c[nH]c3ccccc23)C1c1ccc(Cl)cc1)c1ccc(F)cc1 (stereo unspecified),> 1000 µM,–
O=C(C1=C(O)C(=O)N(CCc2c[nH]c3ccccc23)C1c1ccccc1)c1ccc(F)cc1 (stereo unspecified),> 1000 µM,–
O=C(C1=C(O)C(=O)N(CCc2c[nH]c3ccccc23)C1c1cccc(F)c1)c1ccccc1 (stereo unspecified),> 1000 µM,–
CCc1ccc(C2C(C(=O)c3ccc(OC)cc3)=C(O)C(=O)N2CCCNC(=O)OC(C)(C)C)cc1 (stereo unspecified),269 µM,–
CCc1ccc(C2C(C(=O)c3ccc(OC)cc3)=C(O)C(=O)N2c2ccc(CNC(=O)OC(C)(C)C)cc2)cc1 (stereo unspecified),102 µM,–
CCc1ccc(C2C(C(=O)c3ccc(OC)cc3)=C(O)C(=O)N2CCCNC(=O)CC(C)C)cc1 (stereo unspecified),> 1000 µM,–
CCc1ccc(C2C(C(=O)c3ccc(OC)cc3)=C(O)C(=O)N2Cc2ccc3c(c2)OCO3)cc1 (stereo unspecified),174 µM,–
CCc1ccc(C2C(C(=O)c3ccc(OC)cc3)=C(O)C(=O)N2Cc2ccc(C(=O)O)cc2)cc1 (stereo unspecified),656 µM,–

Structure (SMILES),IC50 [1],also measured
CCc1ccc(C2C(C(=O)c3ccc(OC)cc3)=C(O)C(=O)N2CCCn2ccnc2)cc1 (stereo unspecified),716 µM,–
CCc1ccc(C2C(C(=O)c3ccc(OC)cc3)=C(O)C(=O)N2CCCN)cc1 (stereo unspecified),> 1000 µM,–
CCc1ccc(C2C(C(=O)c3ccc(OC)cc3)=C(O)C(=O)N2c2ccc(CN)cc2)cc1 (stereo unspecified),> 1000 µM,–
COc1ccc(C(=O)C2=C(O)C(=O)N(CCc3c[nH]c4ccccc34)C2c2ccc(C(F)(F)F)cc2)cc1 (stereo unspecified),68.1 µM,–
COc1ccc(C(=O)C2=C(O)C(=O)N(CCc3c[nH]c4ccccc34)C2c2ccc(C(C)(C)C)cc2)cc1 (stereo unspecified),94.5 µM,–
CCCCc1ccc(C2C(C(=O)c3ccc(OC)cc3)=C(O)C(=O)N2CCc2c[nH]c3ccccc23)cc1 (stereo unspecified),43.9 µM,–
COc1ccc(C(=O)C2=C(O)C(=O)N(CCc3c[nH]c4ccccc34)C2c2ccc(CC(C)C)cc2)cc1 (stereo unspecified),31.9 µM,–
COc1ccc(C(=O)C2=C(O)C(=O)N(CCc3c[nH]c4ccccc34)C2c2ccc(-c3ccccc3)cc2)cc1 (stereo unspecified),43.1 µM,–
COc1ccc(C(=O)C2=C(O)C(=O)N(CCc3c[nH]c4ccccc34)C2c2ccc3ccccc3c2)cc1 (stereo unspecified),85.5 µM,–
COc1ccc(C(=O)C2=C(O)C(=O)N(CCc3c[nH]c4ccccc34)C2c2ccc(F)cc2Br)cc1 (stereo unspecified),110 µM,–
CCCCCC1C(C(=O)c2ccc(OC)cc2)=C(O)C(=O)N1CCc1c[nH]c2ccccc12 (stereo unspecified),111 µM,–
CC(C)Cc1ccc(C2C(C(=O)c3ccc(Cl)cc3)=C(O)C(=O)N2CCc2c[nH]c3ccccc23)cc1 (stereo unspecified),41 µM,–
CC(C)Cc1ccc(C2C(C(=O)c3ccc(F)cc3F)=C(O)C(=O)N2CCc2c[nH]c3ccccc23)cc1 (stereo unspecified),175 µM,–
CCc1ccc(C2C(C(=O)c3cccc4ccccc34)=C(O)C(=O)N2CCc2c[nH]c3ccccc23)cc1 (stereo unspecified),80 µM,–
CC[C@H](C)[C@H](N)C(=O)NS(=O)(=O)OC[C@H]1O[C@@H](c2nc(-c3ccccc3)ns2)[C@H](O)[C@@H]1O,–,IC50 [2]: > 20 µM; IC50 [3]: 200 µM; IC50 [4]: 1 µM
CC(C)C[C@H](N)C(=O)NS(=O)(=O)OC[C@H]1O[C@@H](c2nc(-c3ccc(Oc4ccccc4)cc3)ns2)[C@H](O)[C@@H]1O,–,IC50 [2]: 0.054 µM; IC50 [3]: 0.6 µM; IC50 [4]: 0.0016 µM
CC(C)C[C@H](N)C(=O)NS(=O)(=O)OC[C@H]1O[C@@H](c2nc(CCc3cccc(Oc4ccccc4)c3)ns2)[C@H](O)[C@@H]1O,–,IC50 [2]: 0.1 µM; IC50 [3]: 1.15 µM; IC50 [4]: 0.006 µM
CC(C)C[C@H](N)C(=O)NS(=O)(=O)OC[C@H]1O[C@@H](c2nc(CCc3ccccc3)ns2)[C@H](O)[C@@H]1O,–,IC50 [2]: 0.09 µM; IC50 [3]: 0.73 µM; IC50 [4]: < 0.002 µM
CC[C@H](C)[C@H](N)C(=O)NS(=O)(=O)OCc1oc(-c2nc(-c3ccccc3)cs2)c(O)c1O,–,IC50 [3]: 0.6 µM; IC50 [4]: 0.0016 µM
CC[C@H](C)[C@H](N)C(=O)NS(=O)(=O)CC(=O)O[C@H]1CC[C@H]2C(C(N)=O)=CN(C)C[C@@H]12,–,IC50 [2]: 0.42 µM
CC[C@H](C)[C@H](N)C(=O)NS(=O)(=O)CC(=O)N[C@]1(C(=O)OC)[C@@H]2CN(C)C=C(C(N)=O)[C@@H]2C[C@@H]1O,–,IC50 [2]: 186 µM

# From ChEMBL document CHEMBL1938385, “Identification of Trypanosoma brucei leucyl-tRNA synthetase inhibitors by pharmacophore- and docking-based virtual screening and synthesis” (Bioorg Med Chem, 2012)
